Source: ChEMBL document CHEMBL1125330, “N-substituted pyrazino[2,3-c][1,2,6]thiadiazine 2,2-dioxides. A new class of diuretics” (J Med Chem, 1992)

Legend:
Rattus norvegicus [1] = assay: Volume of urine 2 hr after the compound was administered 100 mg/kg po in rat; assay type: ADME, organism-based; design: dose 100 mg/kg, route oral; conditions: in vivo
Summary of the method: (§1)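 Onset/duration protocol: male Sprague-Dawley rats (HC/CFY, 175-200 g), food and water withdrawn for 18 h before and during the test. Single gavage dose in 1% carboxymethyl cellulose/0.1% Tween 80 (0.5 mL/100 g bw), then distilled water load (2.5 mL/100 g bw po). Two rats per metabolic cage, six pairs per group. Urine collected at 0-1, 1-2, 2-3, 3-4 and 4-6 h; Na+ by flame photometry. Vehicle controls; nonpaired Student t-test.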

Rattus norvegicus [2] = assay: Mean potassium excretion in rats when compound administered at 10 mg/kg po and vehicle dosed at 37.13 umol/kg; assay type: ADME, organism-based; design: dose 10 mg/kg, route oral; conditions: in vivo
Summary of the method: (§2)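 Male Sprague-Dawley rats (HC/CFY, 175-200 g), no food or water for 18 h before and during the test. Single gavage dose (2.5-160 mg/kg; vehicle 1% carboxymethyl cellulose/0.1% Tween 80, 0.5 mL/100 g bw), then distilled water 2.5 mL/100 g bw po. Individual metabolic cages, 6 h urine. K+ by flame photometry, Cl- colorimetric, as mequiv/6 h/kg bw; unpaired Student t-test vs control.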

Rattus norvegicus [3] = assay: Mean urinary output in rats when compound administered at 20 mg/kg po and vehicle dosed at 74.26 umol/kg; assay type: ADME, organism-based, Urine; design: dose 20 mg/kg, route oral; conditions: in vivo
Summary of the method: (§3)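 Water-loaded male Sprague-Dawley rats (HC/CFY, 175-200 g) fasted and without water for 18 h. Oral gavage of 2.5-160 mg/kg in 1% CMC with 0.1% Tween 80, then distilled water 2.5 mL/100 g po. Urine collected 6 h in metabolic cages, mean output in mL/6 h/kg bw. Unpaired Student t-test against vehicle; dose-response by linear regression.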

Rattus norvegicus [4] = assay: Mean sodium excretion in rats when compound administered at 5 mg/kg po and vehicle dosed at 18.56 umol/kg; assay type: ADME, organism-based; design: dose 5 mg/kg, route oral; conditions: in vivo
Summary of the method: (§4)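 Male Sprague-Dawley rats (HC/CFY, 175-200 g) fasted and water-deprived 18 h before and during the test. Dosed by gavage at 2.5-160 mg/kg in 1% carboxymethyl cellulose/0.1% Tween 80, 0.5 mL/100 g bw. Immediately hydrated with water (2.5 mL/100 g bw, po). Urine collected 6 h in metabolic cages; Na+ and K+ by flame photometry; mean mequiv/6 h/kg bw; nonpaired Student t-test.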

Rattus norvegicus [5] = assay: Mean potassium excretion in rats when compound administered at 5 mg/kg po and vehicle dosed at 18.56 umol/kg; assay type: ADME, organism-based; design: dose 5 mg/kg, route oral; conditions: in vivo; summary of the method: as §4
Rattus norvegicus [6] = assay: Mean Chlorine excretion in rats when compound administered at 160 mg/kg po and vehicle dosed at 594.07 umol/kg; assay type: ADME, organism-based; design: dose 160 mg/kg, route oral; conditions: in vivo; summary of the method: as §2
Rattus norvegicus [7] = assay: Urinary sodium 4 hr after the compound was administered 100 mg/kg po in rat; assay type: ADME, organism-based, Urine; design: dose 100 mg/kg, route oral; conditions: in vivo
Summary of the method: (§5)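 Onset and duration study in fasted, water-loaded male Sprague-Dawley rats housed two per metabolic cage, six pairs per group. Single oral dose given, then water 2.5 mL/100 g po. Urine volume and sodium (flame photometry) measured over 0-1, 1-2, 2-3, 3-4 and 4-6 h intervals. Mean values compared with vehicle by Student t-test.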

Rattus norvegicus [8] = assay: Mean potassium excretion in rats when compound administered at 2.5 mg/kg po and vehicle dosed at 9.28 umol/kg; assay type: ADME, organism-based; design: dose 2.5 mg/kg, route oral; conditions: in vivo; summary of the method: as §2
[9] = Ratio of Na+ to K+ excretion at dose; assay type: ADME
Summary of the method: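 Water-loaded fasted male Sprague-Dawley rats dosed orally in CMC/Tween 80 vehicle and hydrated with water 2.5 mL/100 g. Na+ and K+ in urine pooled over 6 h measured by flame photometry. Na+/K+ excretion ratio computed for each dose; Student t-test against control.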

Rattus norvegicus [10] = assay: Urinary sodium 3h after the compound was administered 100 mg/kg po in rat; assay type: ADME, organism-based, Urine; design: dose 100 mg/kg, route oral; conditions: in vivo; summary of the method: as §5
Rattus norvegicus [11] = assay: Mean potassium excretion in rats when compound administered at 80 mg/kg po and vehicle dosed at 297.03 umol/kg; assay type: ADME, organism-based; design: dose 80 mg/kg, route oral; conditions: in vivo; summary of the method: as §4
Rattus norvegicus [12] = assay: Mean sodium excretion in rats when compound administered at 80 mg/kg po and vehicle dosed at 297.03 umol/kg; assay type: ADME, organism-based; design: dose 80 mg/kg, route oral; conditions: in vivo; summary of the method: as §4
Rattus norvegicus [13] = assay: Dose required to produce an excretion of 2 mequiv of Na+/kg bw/6h vs control groups; assay type: functional
Summary of the method: (§6)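 Male Sprague-Dawley rats (HC/CFY, 175-200 g), fasted and water-deprived 18 h before and during the test. Compound dosed by gavage in 1% carboxymethyl cellulose/0.1% Tween 80, then water load 2.5 mL/100 g bw po. Urine collected 6 h in metabolic cages; Na+ by flame photometry. Effective doses vs vehicle controls derived by linear regression of dose-response data.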

Rattus norvegicus [14] = assay: Mean urinary output in rats when compound administered at 40 mg/kg po and vehicle dosed at 148.52 umol/kg; assay type: ADME, organism-based, Urine; design: dose 40 mg/kg, route oral; conditions: in vivo; summary of the method: as §3
[15] = Acute toxicity in mice when given po; assay type: organism-based; conditions: mouse, in vivo, read-out: DL50 (the source's name)
Summary of the method: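 Male Swiss mice (SPF, HC/CFLP strain, 20–25 g), oral dosing; mortality followed over 15 days; LD50 derived by the Litchfield and Wilcoxon method.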

Rattus norvegicus [16] = assay: Mean sodium excretion in rats when compound administered at 0 mg/kg po and vehicle dosed at 0 umol/kg; assay type: ADME, organism-based; design: dose 0 mg/kg, route oral; conditions: in vivo; summary of the method: as §4
Rattus norvegicus [17] = assay: Mean Chlorine excretion in rats when compound administered at 5 mg/kg po and vehicle dosed at 18.56 umol/kg; assay type: ADME, organism-based; design: dose 5 mg/kg, route oral; conditions: in vivo; summary of the method: as §2
Rattus norvegicus [18] = assay: Mean urinary output in rats when compound administered at 160 mg/kg po and vehicle dosed at 594.07 umol/kg; assay type: ADME, organism-based, Urine; design: dose 160 mg/kg, route oral; conditions: in vivo; summary of the method: as §3
Rattus norvegicus [19] = assay: Mean sodium excretion in rats when compound administered at 160 mg/kg po and vehicle dosed at 594.07 umol/kg; assay type: ADME, organism-based; design: dose 160 mg/kg, route oral; conditions: in vivo; summary of the method: as §4
Rattus norvegicus [20] = assay: Mean potassium excretion in rats when compound administered at 40 mg/kg po and vehicle dosed at 148.52 umol/kg; assay type: ADME, organism-based; design: dose 40 mg/kg, route oral; conditions: in vivo; summary of the method: as §2
Rattus norvegicus [21] = assay: Urinary sodium 1 hr after the compound was administered 100 mg/kg po in rat; assay type: ADME, organism-based, Urine; design: dose 100 mg/kg, route oral; conditions: in vivo; summary of the method: as §5
Rattus norvegicus [22] = assay: Volume of urine 4 hr after the compound was administered 100 mg/kg po in rat; assay type: ADME, organism-based; design: dose 100 mg/kg, route oral; conditions: in vivo; summary of the method: as §1
Rattus norvegicus [23] = assay: Mean Chlorine excretion in rats when compound administered at 80 mg/kg po and vehicle dosed at 297.03 umol/kg; assay type: ADME, organism-based; design: dose 80 mg/kg, route oral; conditions: in vivo; summary of the method: as §2
Rattus norvegicus [24] = assay: Mean urinary output in rats when compound administered at 80 mg/kg po and vehicle dosed at 297.03 umol/kg; assay type: ADME, organism-based, Urine; design: dose 80 mg/kg, route oral; conditions: in vivo; summary of the method: as §3
Rattus norvegicus [25] = assay: Mean urinary output in rats when compound administered at 2.5 mg/kg po and vehicle dosed at 9.28 umol/kg; assay type: ADME, organism-based, Urine; design: dose 2.5 mg/kg, route oral; conditions: in vivo; summary of the method: as §3
Rattus norvegicus [26] = assay: Mean potassium excretion in rats when compound administered at 0 mg/kg po and vehicle dosed at 0 umol/kg; assay type: ADME, organism-based; design: dose 0 mg/kg, route oral; conditions: in vivo; summary of the method: as §2
Rattus norvegicus [27] = assay: Urinary sodium 6 hr after the compound was administered 100 mg/kg po in rat; assay type: ADME, organism-based, Urine; design: dose 100 mg/kg, route oral; conditions: in vivo; summary of the method: as §5
Rattus norvegicus [28] = assay: Mean Chlorine excretion in rats when compound administered at 2.5 mg/kg po and vehicle dosed at 9.28 umol/kg; assay type: ADME, organism-based; design: dose 2.5 mg/kg, route oral; conditions: in vivo; summary of the method: as §2
Rattus norvegicus [29] = assay: Mean Chlorine excretion in rats when compound administered at 0 mg/kg po and vehicle dosed at 0 umol/kg; assay type: ADME, organism-based; design: dose 0 mg/kg, route oral; conditions: in vivo
Rattus norvegicus [30] = assay: Mean urinary output in rats when compound administered at 10 mg/kg po and vehicle dosed at 37.13 umol/kg; assay type: ADME, organism-based, Urine; design: dose 10 mg/kg, route oral; conditions: in vivo; summary of the method: as §3
Rattus norvegicus [31] = species on record: Rattus norvegicus; assay: Dose required to produce increase in 200 % in urine production vs control groups; assay type: functional; summary of the method: as §6

## CCc1nc2c(nc1C)C(N)=NS(=O)(=O)N2CC
Rattus norvegicus [1]
  Urine volume: 8.7 mL
Rattus norvegicus [2]
  K: 0.72 m equiv 6hr-1 kg-1 (body weight)-1
Rattus norvegicus [3]
  V: 42.25 ml 6hr-1 (kg of body weight)-1
Rattus norvegicus [4]
  Na: 0.8 m equiv 6hr-1 kg-1 (body weight)-1
Rattus norvegicus [5]
  K: 0.52 m equiv 6hr-1 kg-1 (body weight)-1
Rattus norvegicus [6]
  Cl-: 9.28 m equiv 6hr-1 kg-1 (body weight)-1
Rattus norvegicus [7]
  Urinary Na+: 0.27 m equiv
Rattus norvegicus [8]
  K: 0.46 m equiv 6hr-1 kg-1 (body weight)-1
[9]
  Ratio: 2.43 [middle of 8 runs]
Rattus norvegicus [10]
  Urinary Na+: 0.56 m equiv
Rattus norvegicus [11]
  K: 2.06 m equiv 6hr-1 kg-1 (body weight)-1
Rattus norvegicus [12]
  Na: 5.1 m equiv 6hr-1 kg-1 (body weight)-1
Rattus norvegicus [13]
  ED2: 14.62 mg/kg
Rattus norvegicus [14]
  V: 59.12 ml 6hr-1 (kg of body weight)-1
[15]
  LD50: 1840 mg/kg
Rattus norvegicus [16]
  Na: 0.43 m equiv 6hr-1 kg-1 (body weight)-1
Rattus norvegicus [17]
  Cl-: 1.83 m equiv 6hr-1 kg-1 (body weight)-1
Rattus norvegicus [18]
  V: 74.26 ml 6hr-1 (kg of body weight)-1
Rattus norvegicus [19]
  Na: 6.14 m equiv 6hr-1 kg-1 (body weight)-1
Rattus norvegicus [20]
  K: 1.25 m equiv 6hr-1 kg-1 (body weight)-1
Rattus norvegicus [21]
  Urinary Na+: 0.15 m equiv
Rattus norvegicus [22]
  Urine volume: 2.71 mL
Rattus norvegicus [23]
  Cl-: 8.04 m equiv 6hr-1 kg-1 (body weight)-1
Rattus norvegicus [24]
  V: 62.99 ml 6hr-1 (kg of body weight)-1
Rattus norvegicus [25]
  V: 20.52 ml 6hr-1 (kg of body weight)-1
Rattus norvegicus [26]
  K: 0.49 m equiv 6hr-1 kg-1 (body weight)-1
Rattus norvegicus [27]
  Urinary Na+: 0.16 m equiv
Rattus norvegicus [28]
  Cl-: 1.21 m equiv 6hr-1 kg-1 (body weight)-1
Rattus norvegicus [29]
  Cl-: 1.02 m equiv 6hr-1 kg-1 (body weight)-1
Rattus norvegicus [30]
  V: 32.6 ml 6hr-1 (kg of body weight)-1
Rattus norvegicus [31]
  ED200: 87.61 mg/kg
